# Screening results: PubChem BioAssay, several laboratories
# STAT3 inh: reduces IL-6 driven STAT3 reporter signal | U3A cells, IL-6 STAT3-luciferase reporter, luminescence; host cell line lacks STAT1 | 190,000 tested, 0.89% active | AID 862 | inhibition, % at 5.5 µM;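 active = inhibition above the mean inhibition across all screened compounds plus 3 SD, cut at about 44% in these data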;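 also: 0% = DMSO only wells and 100% = 100 µM nifuroxazide control wells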
# STAT1 activator: activators of IFN-gamma induced STAT1 signaling | NIH 3T3 STAT1-luciferase reporter, luminescence; 100% = IFN-gamma alone, no compound | activation (% of control), % at 5.5 µM | 200,000 tested, 2.6% active;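 active = activation above the screen-wide mean activation plus 3 SD, cut at about 130% in these data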;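 also: raw ratio to IFN-gamma control signal so 100% means no change and 0% no light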
# APP 5'UTR act: APP 5'UTR luciferase reporter activation; SH-SY5Y APP 5'UTR luciferase reporter, luminescence; zero percent = DMSO vehicle wells; activation, % at 2 µM; 190,000 tested, 1% active; AID 1276;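 active = activation above a set limit, based on mean plus 3 SD of controls, cut at about 140% in these data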
# STAT1 blocker: STAT1 signaling inhibition | inhibition, % at 5.5 µM | 200,000 tested, 0.35% active | NIH 3T3 STAT1-luciferase reporter, IFN-gamma, luminescence | AID 920;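 active = inhibition above a set limit, the mean inhibition across all tested compounds plus 3 SD, cut at about 34% in these data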;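 also: 0% = IFN-gamma with DMSO and 100% = IFN-gamma with 300 µM nifuroxazide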
# NF-kB neuron act: NF-kB expression increase, human neuronal cells | NF-kB reporter expression; stronger effect = higher value | fold change at 12.5 µM | 190,000 tested, 1.6% active | AID 1239; in the data active = fold change above about 3.3
# STAT3 act: increases IL-6 driven STAT3 reporter signal. AID 871. U3A cells, IL-6 STAT3-luciferase reporter, luminescence; 100% = signal with IL-6 EC80 alone. activation (% of control), % at 5.6 µM. 190,000 tested, 0.91% active;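 active = activation above the screen-wide mean of compound activation plus 3 SD, cut at about 130% in these data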;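 also: 0% = background luminescence of wells with medium and substrate only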
#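 Test system: human U3A cells carrying STAT3-luciferase construct; control set: IL-6-only wells as 100% reference; timing: compound pre-incubation 1 h before IL-6, then 6 h stimulation at 37 °C; also added: IL-6 stimulus at 33 ng/mL final; evaluation: % activation versus median of IL-6-stimulated wells; detection: reporter luminescence signal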
# STAT1 activ conf: STAT1 activation, confirmation assay. shares compounds with STAT1 activator. NIH 3T3 STAT1-luciferase reporter, IFN-gamma potentiation, luminescence; 100% = IFN-gamma EC80 alone, no compound. activation (% of control), % at 5.7 µM. 1,200 tested, 97% active;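 active = activation above a set limit carried over from the earlier primary STAT1 screen, cut at about 140% in these data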;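 also: simple ratio to median IFN-gamma plus DMSO wells so 0% means no light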
# NFkB act: activates NF-kappaB, counter-screen to STAT1 activators. shares compounds with STAT1 activator. HEK293T NF-kB luciferase reporter, TNF-alpha stimulated, luminescence; 100% = TNF-alpha with vehicle only. activation (% of control), % at 5.7 µM. 1,200 tested, 43% active. AID 1306;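 active = activation above the mean of solvent-only control wells plus 3 SD, set per campaign, cut at about 130% in these data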;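 also: TNF-alpha given at a submaximal dose yielding about 80% of full reporter signal; values are well signal over median control so 100% means no change and 0% no light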
# STAT3 act STAT1c: counter-screen for STAT1 activators: human STAT3 activation; shares compounds with STAT1 activator; 1,200 tested, 46% active; activation (% of control), % at 5.7 µM; U3A cells STAT3-luciferase reporter, IL-6, luminescence; cells lack STAT1; 100 = IL-6 alone, no compound effect; AID 1316;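 active = activation above the solvent-only control well mean plus 3 SD, set per plate batch, cut at about 110% in these data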;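 also: 0% = no luminescence and 100% = median IL-6 plus DMSO wells; higher means more STAT3 reporter activation so hits are non-selective activators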
# * marks the source's active call; other numbers are inactive results; nt = not tested or not shown. Most compounds without a hit are left out; they make up all but 5.1% or so of the library.
SMILES,STAT3 inh,STAT1 activator,APP 5'UTR act,STAT1 blocker,NF-kB neuron act,STAT3 act,STAT1 activ conf,NFkB act,STAT3 act STAT1c
CCOC(=O)c1c(NC(=O)C2CCCN(S(=O)(=O)c3ccccc3)C2)sc2c1CCCC2 (centres undefined),0,94,-3,7,1.1,100,nt,nt,nt
O=[N+]([O-])c1cccc(-c2nnc(-c3ccccc3)o2)c1,6,153*,115,-60,3,99,161*,121,100
O=c1c2c3c(sc2nc2n1CCCCC2)CCC3,-12,105,8,-6,1.6,116,nt,nt,nt
COc1ccc(CC(=O)Nc2ccc(C(=O)Nc3nccs3)cc2)cc1OC,25,104,-1,-4,1.3,82,nt,nt,nt
c1cncc(-c2nc3cc4ccccc4cc3[nH]2)c1,13,156*,154*,-62,2.9,94,226*,126,103
CCOC(=O)c1c(C)[nH]c(C(=O)CSc2ccccc2)c1C,39,154*,160*,-55,3.6*,71,234*,113,98
COC(=O)Cc1ccc2sc(-c3ccccc3)nc2c1,9,157*,173*,-64,9.2*,91,183*,107,97
Cc1ccccc1C(=O)Nc1nnc(SC(C)C)s1,14,122,31,-26,1.5,97,nt,nt,nt
O=C(O)c1ccc(-c2nc(-c3ccc(Cl)cc3)cs2)cc1,5,181*,241*,-86,6.3*,100,241*,135*,135*
Cc1ccc(N=Nc2c(N)nn(-c3ccccc3)c2N)cc1,-3,155*,24,-62,6*,105,180*,138*,102
O=C(/C=C/Nc1ccc([N+](=O)[O-])cc1)c1ccc(Br)cc1,11,106,37,-7,1.5,93,nt,nt,nt
O=C1/C(=C/c2ccccc2)SC(=S)N1N1C(=O)C2CC2C1=O (centres undefined),-6,102,-31,-3,1.2,107,nt,nt,nt
O=C(Nc1nnc(SCC(=O)N2CCCc3ccccc32)s1)c1cccc2ccccc12,-3,99,7,1,0.92,105,nt,nt,nt
CCc1cc2c(=O)[nH]c(-c3ccccn3)nc2s1,3,152*,34,-56,0.97,96,189*,137*,104
Cc1cc(C)nc(N/N=C2/CCCC/C2=C\c2ccccc2)n1,-1,105,11,-5,0.87,107,nt,nt,nt
CCCCc1ccc(NC(=S)N2CCC(O)CC2)cc1,-3,105,1,-7,1.4,104,nt,nt,nt
O=C(CC(=O)c1ccccc1)Nc1ccc2c(c1)OCCO2,0,159*,129,-64,3.9*,105,192*,131,117*
COc1ccc(-n2ncc3c(NCc4ccco4)ncnc32)cc1,12,162*,95,-68,3.2,94,185*,138*,114*
O=C(CCS(=O)(=O)c1ccccc1)Nc1ccc(-c2nc3ccccc3s2)cc1,43,165*,170*,-71,7.2*,65,240*,113,89
CC(C)C(=O)Nc1ncc(Cc2ccccc2Cl)s1,10,92,-15,7,1.8,94,nt,nt,nt
Cc1cc(C)n(C2=NS(=O)(=O)c3ccccc32)n1,2,102,4,-2,1.2,102,nt,nt,nt
Clc1ccc(-n2nnc(-c3cccnc3)n2)cc1Cl,nt,159*,51,-62,2.3,nt,149*,125,108
C/C(=N\NC(=O)c1ccc(Br)cc1)c1cccc(NC(=O)c2cccnc2)c1,7,110,15,-13,0.96,103,nt,nt,nt
